Experimental data published in publication PMC2833353 (Cancer research, 2009).
Where a SMILES comes first, the peptide text is derived from it. Bridges are numbered along the chain shown (N, C = ends). The star is where a group is joined. DOTA = O=C(O)CN1CCN(CC(=O)O)CCN(CC(=O)*)CCN(CC(=O)O)CC1

Columns and labels:
[1] = In vivo biodistribution study in U87MG tumor-bearing mice; conditions: female, athymic nude (nu/nu), mouse, iv, total radioactivity; for tissue uptake at 24 h: kidneys; for tissue to tissue ratio at 4 h: tumor / blood
Summary of the method: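 Female athymic nu/nu mice with subcutaneous shoulder U87MG xenografts (2 × 10^7 cells; tumors ~8–10 mm) were anesthetized and given ~100 μCi of 64Cu-DOTA-labeled knottin peptide by tail vein, then sacrificed at 0.5, 1, 4 or 24 h. Tumor, blood, kidneys and other organs were weighed and gamma-counted against a tracer aliquot, giving %ID/g and tumor-to-organ ratios. Mean ± SD, ≥3 mice.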

U87MG cells = conditions: read-out: IC50, competition binding of 125I-echistatin on U87MG cells; cited from earlier work
[2] = molecular target: integrin αvβ3 (Homo sapiens) (UniProt P06756); conditions: cited from earlier work
Chain of integrin αvβ3 (Homo sapiens) (P06756 31-1048, chain 1 of 2): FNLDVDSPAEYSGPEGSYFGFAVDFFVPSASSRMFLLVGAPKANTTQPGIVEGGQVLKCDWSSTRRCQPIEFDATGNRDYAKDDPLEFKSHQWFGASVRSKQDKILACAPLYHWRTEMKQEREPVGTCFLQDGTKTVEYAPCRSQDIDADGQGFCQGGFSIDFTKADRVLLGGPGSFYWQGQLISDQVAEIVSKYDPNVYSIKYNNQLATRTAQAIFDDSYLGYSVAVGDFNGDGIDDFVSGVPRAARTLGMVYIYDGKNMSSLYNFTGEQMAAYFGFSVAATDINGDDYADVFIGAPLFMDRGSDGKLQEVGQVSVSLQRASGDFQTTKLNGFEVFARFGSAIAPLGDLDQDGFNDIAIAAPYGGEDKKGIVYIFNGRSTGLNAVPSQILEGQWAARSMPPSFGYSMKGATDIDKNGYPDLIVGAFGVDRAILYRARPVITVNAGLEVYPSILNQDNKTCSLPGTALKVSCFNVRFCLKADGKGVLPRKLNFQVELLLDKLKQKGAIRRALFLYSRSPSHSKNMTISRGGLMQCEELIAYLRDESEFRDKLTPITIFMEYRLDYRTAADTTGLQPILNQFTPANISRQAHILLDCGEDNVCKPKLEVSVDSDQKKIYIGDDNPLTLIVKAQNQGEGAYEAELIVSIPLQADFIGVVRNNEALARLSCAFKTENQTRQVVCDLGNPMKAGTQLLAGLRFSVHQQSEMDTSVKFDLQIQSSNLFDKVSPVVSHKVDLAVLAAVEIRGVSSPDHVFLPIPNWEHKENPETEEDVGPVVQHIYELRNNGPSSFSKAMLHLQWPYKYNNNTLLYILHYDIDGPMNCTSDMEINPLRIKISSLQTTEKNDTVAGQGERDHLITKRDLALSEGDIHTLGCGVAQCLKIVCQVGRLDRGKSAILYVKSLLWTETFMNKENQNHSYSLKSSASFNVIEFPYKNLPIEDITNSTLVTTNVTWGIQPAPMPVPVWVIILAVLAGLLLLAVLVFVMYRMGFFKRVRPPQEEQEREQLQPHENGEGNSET
Chain of integrin αvβ3 (Homo sapiens) (P05106 27-788, chain 2 of 2, further chain): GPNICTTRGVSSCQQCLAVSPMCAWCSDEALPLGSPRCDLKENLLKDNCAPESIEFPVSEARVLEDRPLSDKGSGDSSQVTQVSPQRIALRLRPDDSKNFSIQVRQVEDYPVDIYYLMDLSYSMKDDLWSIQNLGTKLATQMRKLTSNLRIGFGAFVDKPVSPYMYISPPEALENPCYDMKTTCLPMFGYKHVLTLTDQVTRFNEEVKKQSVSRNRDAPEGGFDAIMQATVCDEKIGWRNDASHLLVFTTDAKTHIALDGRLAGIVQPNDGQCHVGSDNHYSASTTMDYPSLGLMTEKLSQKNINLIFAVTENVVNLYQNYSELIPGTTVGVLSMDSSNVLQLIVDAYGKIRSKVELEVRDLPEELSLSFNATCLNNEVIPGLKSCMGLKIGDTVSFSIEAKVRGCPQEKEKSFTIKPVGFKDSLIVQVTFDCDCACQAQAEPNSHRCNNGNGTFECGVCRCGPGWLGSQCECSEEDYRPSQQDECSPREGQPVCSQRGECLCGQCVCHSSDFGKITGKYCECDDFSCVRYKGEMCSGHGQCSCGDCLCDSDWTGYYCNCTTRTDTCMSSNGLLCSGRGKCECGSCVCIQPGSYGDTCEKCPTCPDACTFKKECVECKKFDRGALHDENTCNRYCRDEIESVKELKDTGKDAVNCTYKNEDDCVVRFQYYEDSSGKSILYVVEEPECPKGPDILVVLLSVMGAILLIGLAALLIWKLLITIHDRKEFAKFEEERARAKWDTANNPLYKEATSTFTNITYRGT

Chain of Echistatin (P17347 131-179): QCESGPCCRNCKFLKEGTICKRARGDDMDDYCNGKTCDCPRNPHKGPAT

Row | Compound | tissue uptake at 24 h [1] [%ID/g] | tissue to tissue ratio at 4 h [1] | IC50 (U87MG cells) [nM] | Kd [2] [nM]
1 | CC(C)C[C@@H]1NC(=O)[C@@H]2CSSC[C@@H](C(=O)NCC(N)=O)NC(=O)[C@H](Cc3ccccc3)NC(=O)CNC(=O)[C@H](CC(N)=O)NC(=O)[C@@H]3CCCN3C(=O)CNC(=O)[C@@H]3CSSC[C@H](NC(=O)[C@H](CO)NC(=O)[C@H]([C@@H](C)O)NC(=O)[C@@H]4CCCN4C(=O)[C@H](C)NC(=O)[C@H](Cc4c[nH]c5ccccc45)NC(=O)[C@H](CC(=O)O)NC(=O)CNC(=O)[C@H](CCCNC(=N)N)NC(=O)CNC(=O)[C@H](CCC(N)=O)NC(=O)[C@@H]4CCCN4C(=O)[C@@H](NC(=O)CNC(=O)CN4CCN(CC(=O)O)CCN(CC(=O)O)CCN(CC(=O)O)CC4)CSSC[C@H](NC(=O)CNC(=O)[C@H](C)NC1=O)C(=O)N[C@@H](C(C)C)C(=O)N3)C(=O)N[C@@H](CO)C(=O)N[C@@H](CCC(N)=O)C(=O)N[C@@H](CC(=O)O)C(=O)N[C@@H](CO)C(=O)N[C@@H](CC(=O)O)C(=O)N2 [^64Cu-DOTA-2.5D, metal not drawn] ({DOTA}-GCPQGRGDWAPTSCSQDSDCLAGCVCGPNGFCG-NH2; disulfide 2-24, 14-26, 20-32; C-terminus assumed) | 1.25 ± 0.11 | 24.9 ± 2.62 |  | 
2 | CC(C)C[C@@H]1NC(=O)[C@@H]2CSSC[C@@H](C(=O)NCC(N)=O)NC(=O)[C@H](Cc3ccccc3)NC(=O)CNC(=O)[C@H](CC(N)=O)NC(=O)[C@@H]3CCCN3C(=O)CNC(=O)[C@@H]3CSSC[C@H](NC(=O)[C@H]([C@@H](C)O)NC(=O)[C@H](CC(C)C)NC(=O)[C@@H]4CCCN4C(=O)[C@@H]4CCCN4C(=O)[C@H](CC(N)=O)NC(=O)[C@H](CC(=O)O)NC(=O)CNC(=O)[C@H](CCCNC(=N)N)NC(=O)[C@@H]4CCCN4C(=O)[C@H](CCCNC(=N)N)NC(=O)[C@@H]4CCCN4C(=O)[C@@H](NC(=O)CNC(=O)CN4CCN(CC(=O)O)CCN(CC(=O)O)CCN(CC(=O)O)CC4)CSSC[C@H](NC(=O)CNC(=O)[C@H](C)NC1=O)C(=O)N[C@@H](C(C)C)C(=O)N3)C(=O)N[C@@H](CO)C(=O)N[C@@H](CCC(N)=O)C(=O)N[C@@H](CC(=O)O)C(=O)N[C@@H](CO)C(=O)N[C@@H](CC(=O)O)C(=O)N2 [^64Cu-DOTA-2.5F, metal not drawn] ({DOTA}-GCPRPRGDNPPLTCSQDSDCLAGCVCGPNGFCG-NH2; disulfide 2-24, 14-26, 20-32) | 1.09 ± 0.15 | 42.3 ± 8.65 |  | 
4 | Echistatin (from UniProt P17347) |  |  |  | 0.36
